The values that follow come from ChEMBL document CHEMBL4219025 (J Med Chem, 2018).

For test [1], the target named is T1, NAD-dependent protein deacetylase sirtuin-3, mitochondrial (Homo sapiens, UniProt Q9NTG7).
T1 sequence (Q9NTG7 whole entry): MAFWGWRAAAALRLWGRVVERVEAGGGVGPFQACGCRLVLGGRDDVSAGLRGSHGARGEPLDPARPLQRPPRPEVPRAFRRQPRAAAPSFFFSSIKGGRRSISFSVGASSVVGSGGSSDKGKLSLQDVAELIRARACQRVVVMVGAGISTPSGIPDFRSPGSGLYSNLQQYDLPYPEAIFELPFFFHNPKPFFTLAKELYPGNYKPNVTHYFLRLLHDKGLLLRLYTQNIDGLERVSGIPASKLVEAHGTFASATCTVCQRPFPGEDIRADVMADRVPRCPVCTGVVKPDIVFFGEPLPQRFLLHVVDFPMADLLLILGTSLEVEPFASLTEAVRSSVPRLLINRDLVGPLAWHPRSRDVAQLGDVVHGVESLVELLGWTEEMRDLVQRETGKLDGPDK
As to the kind of experiment: Inhibition of recombinant human His10-tagged Sirt3 (118 to 395 residues) expressed in Escherichia coli BL21(DE3) using Z-(Ac)Lys-AMC as substrate measured after 4 hrs by high-throughput fluorescence based assay.

The target in test [2] is T2, NAD-dependent protein deacetylase sirtuin-1 (Homo sapiens, UniProt Q96EB6).
T2 sequence (Q96EB6 whole entry): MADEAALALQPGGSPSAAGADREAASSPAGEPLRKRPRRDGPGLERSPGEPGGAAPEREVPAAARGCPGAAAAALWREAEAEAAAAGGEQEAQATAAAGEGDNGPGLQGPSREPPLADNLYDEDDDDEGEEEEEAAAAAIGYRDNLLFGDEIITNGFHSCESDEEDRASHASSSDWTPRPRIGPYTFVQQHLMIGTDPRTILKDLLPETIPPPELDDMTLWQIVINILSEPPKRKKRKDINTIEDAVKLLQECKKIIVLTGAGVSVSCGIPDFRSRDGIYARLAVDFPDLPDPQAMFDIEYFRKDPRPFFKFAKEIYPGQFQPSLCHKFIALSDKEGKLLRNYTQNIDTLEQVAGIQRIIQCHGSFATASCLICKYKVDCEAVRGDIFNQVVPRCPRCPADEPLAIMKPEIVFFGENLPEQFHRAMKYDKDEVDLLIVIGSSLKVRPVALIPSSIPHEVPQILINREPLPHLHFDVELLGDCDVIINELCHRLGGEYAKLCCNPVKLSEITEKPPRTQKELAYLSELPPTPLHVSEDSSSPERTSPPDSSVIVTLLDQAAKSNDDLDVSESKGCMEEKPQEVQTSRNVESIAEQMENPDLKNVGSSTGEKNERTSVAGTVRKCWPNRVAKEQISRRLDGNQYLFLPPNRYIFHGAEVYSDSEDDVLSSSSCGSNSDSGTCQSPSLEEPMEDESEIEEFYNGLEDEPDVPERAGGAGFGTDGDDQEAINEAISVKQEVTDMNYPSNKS
As to the kind of experiment: Inhibition of recombinant human GST-tagged Sirt1 (133 to 747 residues) using Z-(Ac)Lys-AMC as substrate measured after 4 hrs by high-throughput fluorescence based assay.

The target in test [3] is T3, NAD-dependent protein deacetylase sirtuin-2 (Homo sapiens, UniProt Q8IXJ6).
T3 sequence (Q8IXJ6 whole entry): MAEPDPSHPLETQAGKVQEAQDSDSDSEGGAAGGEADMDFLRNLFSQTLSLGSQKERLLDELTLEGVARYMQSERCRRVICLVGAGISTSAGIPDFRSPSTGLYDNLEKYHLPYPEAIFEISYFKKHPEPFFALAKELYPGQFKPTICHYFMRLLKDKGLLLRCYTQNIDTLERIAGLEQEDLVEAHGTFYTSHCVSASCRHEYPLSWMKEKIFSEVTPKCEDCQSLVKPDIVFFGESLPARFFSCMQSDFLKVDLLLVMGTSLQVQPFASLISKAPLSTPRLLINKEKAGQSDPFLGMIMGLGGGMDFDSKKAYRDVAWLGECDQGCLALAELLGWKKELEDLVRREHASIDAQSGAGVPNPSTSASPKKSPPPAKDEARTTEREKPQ
As to the kind of experiment: Inhibition of recombinant human His10-tagged Sirt2 (56 to 356 residues) expressed in Escherichia coli BL21(DE3) using Z-(Ac)Lys-AMC as substrate measured after 4 hrs by high-throughput fluorescence based assay.

Test [4] concerns the target T4, Protein cereblon/NAD-dependent protein deacetylase sirtuin-2 (Homo sapiens) (UniProt Q8IXJ6+Q96SW2). As to the kind of experiment: Induction of cereblon-mediated Sirt2 degradation in human HeLa cells at 0.05 to 5 uM after 4 hrs by Western blot method. The class given is cell-based. The gist of the method:
(§1)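 HeLa cells in DMEM high glucose with 10% FCS, 37 °C, 5% CO2; 2x10^5 cells per 6-well (endogenous Sirt1/Sirt2) or 2x10^4 EGFP-Sirt2-HeLa per 24-well. Cycloheximide applied before compound (5 µg/ml 6-well, 3 µg/ml 24-well); 4 h default incubation, DMSO controls. Lysed in reducing sample buffer, 10% SDS-PAGE, PVDF, rabbit anti-Sirt2/Sirt1/GAPDH 1:5000, ECL; background-subtracted band intensities normalized to mean control.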

Test [5] concerns the target T4, Protein cereblon/NAD-dependent protein deacetylase sirtuin-2 (Homo sapiens). As to the kind of experiment: Induction of cereblon-mediated Sirt2 degradation in human HeLa cells at 10 uM after 2 hrs by Western blot method. The format is cell-based. The gist of the method: as §1
A general note: In western blotting, separated proteins are transferred to a membrane and probed.

Test [6] has as its target Protein cereblon/NAD-dependent protein deacetylase sirtuin-1 (Homo sapiens) (UniProt Q96EB6+Q96SW2). As to the kind of experiment: Induction of cereblon-mediated Sirt1 degradation in human HeLa cells at 10 uM after 1 to 6 hrs by Western blot method. The format is cell-based. In a few lines:
as §1

The target in test [7] is T4, Protein cereblon/NAD-dependent protein deacetylase sirtuin-2 (Homo sapiens). As to the kind of experiment: Induction of cereblon-mediated EGFP-fused Sirt2 (unknown origin) degradation expressed in human HeLa cells at 10 uM after 4 hrs in presence of 2-(4,6-dimethylpyrimidin-2-ylthio)-N-(5-(3-((1-(2-methoxyethyl)-1H-1,2,3-triazol-4-yl)methoxy)benzyl)thiazol-2-yl)acetamide and proteosome inhibitor MG132 by Western blot method. The class given is cell-based. The gist of the method:
as §1

Test [8] has the same target. As to the kind of experiment: Induction of cereblon-mediated EGFP-fused Sirt2 degradation in human HeLa cells assessed as increase in tubulin acetlyation at 10 uM after 4 hrs by DAPI dye-based immunofluorescent microscopic analysis. The format is cell-based.
For test [9] the target is unchanged. As to the kind of experiment: Induction of cereblon-mediated EGFP-fused Sirt2 (unknown origin) degradation expressed in human HeLa cells at 10 uM after 4 hrs by Hoechst 33342 staining-based fluorescent microscopic method. The format is cell-based. In a few lines: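 Live EGFP-Sirt2-expressing HeLa cells: 2x10^4 cells seeded on glass imaging dishes in complete medium overnight, treated with 10 μM compound for 4 h (DMSO controls), medium switched to phenol red-free DMEM, nuclei stained 0.5 µg/mL Hoechst 33342 for 5 min; confocal live imaging with 40× oil objective.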

Test [10] shares this target. As to the kind of experiment: Induction of cereblon-mediated Sirt2 degradation in human HeLa cells after 4 hrs by Western blot method. The class given is cell-based. In a few lines:
as §1

The target is the same in test [11]. As to the kind of experiment: Induction of cereblon-mediated Sirt2 degradation in human HeLa cells at 10 uM after 1 to 6 hrs by Western blot method. The class given is cell-based. In a few lines: as §1

Active and inactive are the calls of the source. No cut-off for these calls is given here.

T4 sequence (Q96SW2 whole entry, looked up, one chain of several): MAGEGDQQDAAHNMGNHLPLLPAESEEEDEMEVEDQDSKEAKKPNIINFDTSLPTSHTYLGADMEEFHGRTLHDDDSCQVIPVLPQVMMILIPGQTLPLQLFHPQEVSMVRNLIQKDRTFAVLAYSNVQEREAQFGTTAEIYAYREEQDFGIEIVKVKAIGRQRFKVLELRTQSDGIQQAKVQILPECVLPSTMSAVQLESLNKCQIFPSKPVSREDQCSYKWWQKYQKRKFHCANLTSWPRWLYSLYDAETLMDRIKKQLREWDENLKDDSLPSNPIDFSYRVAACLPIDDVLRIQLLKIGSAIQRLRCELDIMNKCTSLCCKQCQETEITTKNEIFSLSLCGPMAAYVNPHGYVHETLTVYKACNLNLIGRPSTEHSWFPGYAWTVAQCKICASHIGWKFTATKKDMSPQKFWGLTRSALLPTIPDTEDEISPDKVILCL
Protein cereblon/NAD-dependent protein deacetylase sirtuin-1 (Homo sapiens), sequence (Q96SW2 whole entry, looked up, one chain of several): as above

The term IC50 denotes the point on the concentration scale where inhibition reaches its midpoint. On to `Cc1cc(C)nc(SCC(=O)Nc2ncc(Cc3cccc(OCc4cn(CCOCCOCCOCCOCCOCCOCCOCCOCCOCCOCCOCCNC(=O)CCCCC5SCC6NC(=O)NC65)nn4)c3)s2)n1` (stereo not given), for which the IC50 was more than 100 µM in test [1], more than 100 µM in test [2] and 310 nM in [3].

For `C#CCOc1cccc(Cc2cnc(NC(=O)CSc3nc(C)cc(C)n3)s2)c1`, the IC50 is more than 100 µM in test [2] and 2400 nM in test [3].

In the case of `Cc1cc(C)nc(SCC(=O)Nc2ncc(Cc3cccc4ccc(Cl)cc34)s2)n1`, in [2], the IC50 was more than 100 µM.

With `O=C1CCC(N2C(=O)c3ccccc3C2=O)C(=O)N1` (stereo not given), the outcome in test [4] was inactive.

Consider `Cc1cc(C)nc(SCC(=O)Nc2ncc(Cc3cccc(OCc4cn(CCCCNC(=O)COc5cccc6c5C(=O)N(C5CCC(=O)NC5=O)C6=O)nn4)c3)s2)n1` (stereo not given), for which the outcome in test [5], in [8], in test [9] and in [11] was Active. Also, the figures for the IC50 in [1], in [2] and in test [3] were more than 100 µM, more than 100 µM and 250 nM, respectively. Moreover, the result in [6] and in [7] was inactive. Further, in [10], the Activity entry was “Dose-dependent effect”.

As for `COCCn1cc(COc2cccc(Cc3cnc(NC(=O)CSc4nc(C)cc(C)n4)s3)c2)nn1`, the IC50 was more than 100 µM in [1] and 100 µM in test [2]. In addition, the outcome in [4] was inactive.

As to `Cc1cc(C)nc(SCC(=O)Nc2ncc(Cc3cccc4ccccc34)s2)n1`, the IC50 in [1] and in test [2] was more than 100 µM in each case.

As to `Cc1cc(C)nc(SCC(=O)Nc2ncc(Cc3cccc(OCc4cn(Cc5ccccc5)nn4)c3)s2)n1`, the IC50 in [1] is more than 100 µM; in [2], more than 100 µM; in test [3] it was 160 nM.
